Results published in ChEMBL document CHEMBL2311271 (Eur J Med Chem, 2013).

Legend:
Type in all cases: functional, cell-based
HepG2 = assay: Cytotoxicity against human HepG2 cells by MTT assay
Outline: (§1)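 Cells grown in RPMI-1640 with 10% fetal calf serum plus penicillin and streptomycin, 37 °C, 5% CO₂. Compounds in DMSO, final ≤2% (v/v), tested in 96-well cultures with MTT staining. IC₅₀ = concentration cutting optical density 50% versus untreated cells; three replicate wells per point; mean of three independent determinations.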

HeLa = assay: Cytotoxicity against human HeLa cells by MTT assay; outline: as §1
Bel-7402 = assay: Cytotoxicity against human Bel7402 cells by MTT assay; outline: as §1
BGC-823 = assay: Cytotoxicity against human BGC823 cells by MTT assay; outline: as §1
MCF7 = assay: Cytotoxicity against human MCF7 cells by MTT assay; outline: as §1
769-P = assay: Cytotoxicity against human 769-P cells by MTT assay; outline: as §1
786-0 = assay: Cytotoxicity against human 786-0 cells by MTT assay; outline: as §1
[1] = Cytotoxicity against human Blu-87 cells by MTT assay; outline: as §1
A549 = assay: Cytotoxicity against human A549 cells by MTT assay; outline: as §1
A-375 = assay: Cytotoxicity against human A375 cells by MTT assay; outline: as §1
HT-29 = assay: Cytotoxicity against human HT-29 cells by MTT assay; outline: as §1
KB = assay: Cytotoxicity against human KB cells by MTT assay; outline: as §1
SCaBER = assay: Cytotoxicity against human SCaBER cells by MTT assay; outline: as §1
U-251 = assay: Cytotoxicity against human U251 cells by MTT assay; outline: as §1
OS-RC-2 = assay: Cytotoxicity against human OS-RC2 cells by MTT assay; outline: as §1
CWR22R = assay: Cytotoxicity against human 22Rv1 cells by MTT assay; outline: as §1

| SMILES | IC50 (HepG2) [µM] | IC50 (HeLa) [µM] | IC50 (Bel-7402) [µM] | IC50 (BGC-823) [µM] | IC50 (MCF7) [µM] | IC50 (769-P) [µM] | IC50 (786-0) [µM] | IC50 [1] [µM] | IC50 (A549) [µM] | IC50 (A-375) [µM] | IC50 (HT-29) [µM] | IC50 (KB) [µM] | IC50 (SCaBER) [µM] | IC50 (U-251) [µM] | IC50 (OS-RC-2) [µM] | IC50 (CWR22R) [µM] |
| --- | --- | --- | --- | --- | --- | --- | --- | --- | --- | --- | --- | --- | --- | --- | --- | --- |
| CCCCCCCCCCOc1ccc2c3ccnc(C)c3n(CCCC)c2c1 | > 100 | > 100 | – | – | – | – | – | – | – | – | – | – | – | – | – | – |
| Cc1nccc2c3ccc(OCC(C)C)cc3n(CCCc3ccccc3)c12 | 12.9 | > 100 | 39.3 | 23 | > 100 | – | – | – | – | – | – | – | – | – | – | – |
| CCCCCCCCOc1ccc2c3ccnc(C)c3n(CCCc3ccccc3)c2c1 | > 100 | > 100 | – | – | – | – | – | – | – | – | – | – | – | – | – | – |
| CC(C)=CCOc1ccc2c3ccnc(C)c3n(CCCc3ccccc3)c2c1 | 21.1 | > 100 | 24.7 | 32.3 | > 100 | – | – | – | – | – | – | – | – | – | – | – |
| CCCCn1c2cc(OCc3ccccc3)ccc2c2ccnc(C)c21 | 17.8 | 47 | > 100 | 17.2 | 16.9 | 17.1 | 10.1 | 32.7 | 18.1 | 28.6 | 26.8 | 45 | 39.7 | – | – | – |
| Cc1nccc2c3ccc(OCC(C)C)cc3n(CC(C)C)c12 | 36.8 | 32.3 | 42.6 | 26.6 | 29.4 | 30.8 | 18.1 | 32.3 | 32.4 | 22.2 | 35.3 | 27.5 | 28.8 | 49.6 | 30.5 | – |
| CCOc1ccc2c3cc[n+](Cc4ccccc4)c(C)c3n(CC)c2c1 | – | – | – | – | – | 6.4 | 9.6 | 23.4 | 11.2 | 6.8 | 10.2 | 4.6 | 19.8 | 15.2 | 7.8 | – |
| CCCCn1c2cc(OCC(O)C(F)(F)F)ccc2c2ccnc(C)c21 (stereo not given) | > 100 | > 100 | 62 | 96.4 | 33.1 | – | – | – | – | – | – | – | – | – | – | – |
| CCCCn1c2cc(OCc3ccccc3)ccc2c2cc[n+](Cc3ccccc3)c(C)c21 | 2.7 | 2.2 | 3.6 | 21.4 | 15.7 | 20 | < 1.5 | 4.6 | 4.4 | 4 | 3.7 | 4 | 8.5 | 5.5 | 3.6 | 2.1 |
| Cc1nccc2c3ccc(OCc4c(F)c(F)c(F)c(F)c4F)cc3n(CCCc3ccccc3)c12 | > 100 | – | – | – | – | – | – | – | – | – | – | – | – | – | – | – |
| CCCCn1c2cc(OCc3c(F)c(F)c(F)c(F)c3F)ccc2c2ccnc(C)c21 | 13.6 | > 100 | > 100 | 18.3 | > 100 | – | – | – | – | – | – | – | – | – | – | – |
| CCCCOc1ccc2c3ccnc(C)c3n(CC)c2c1 | 16.3 | 29.2 | 52.9 | 15.6 | 18.5 | – | – | – | – | – | – | – | – | – | – | – |
| CCCCn1c2cc(OCC(C)C)ccc2c2cc[n+](Cc3ccccc3)c(C)c21 | 4.2 | 3.9 | 2.7 | 4.6 | 10.4 | 4.6 | 2.5 | 12.3 | 3.8 | 4.2 | 3.1 | 2 | 18.2 | 12.1 | 3.2 | 6.7 |
| CCCCOc1ccc2c3ccnc(C)c3n(CCCc3ccccc3)c2c1 | 12.4 | 88.7 | 34.8 | 14 | 68.9 | – | – | – | – | – | – | – | – | – | – | – |
| CCCCn1c2cc(OC(CC)CC)ccc2c2ccnc(C)c21 | 15.6 | 28.2 | 21.5 | 16.7 | 5.4 | 22.2 | 13.4 | 16 | 21 | 18.8 | 25.1 | 19.8 | 43.8 | 25.1 | 26.9 | – |
| CCCCn1c2cc(OCC(C)C)ccc2c2ccnc(C)c21 | 15.3 | 40.7 | 25.6 | 23.4 | 21.6 | 4 | 14.4 | 17.4 | 30 | 18.4 | 20.1 | 19.4 | 15.9 | 32.3 | 30.5 | – |
